# In ChEMBL document CHEMBL1275537, “In vitro activities of tigecycline and 10 other antimicrobials against nonpigmented rapidly growing mycobacteria” (2008):
# Legend:
# Type in all cases: functional
# [1] = tested on: Mycobacteroides abscessus; assay: Antibacterial activity against nonpigmented rapidly growing Mycobacterium abscessus after 3 days by broth microdilution method; settings: 72 h
# Summary of the method: (§1)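 MIC by broth microdilution. Strains are collection strains and clinical isolates, grown on 5% sheep blood tryptic soy agar at 35°C for 4 days in room air. Inoculum is made straight from the blood agar plates in cation-supplemented Mueller-Hinton broth with 0.02% Tween 80. Doubling dilutions run 64 to 0.03 µg/ml. Plates are incubated at 30°C in room air and read at 3 days. E. coli ATCC 25922, S. aureus ATCC 29213 and E. faecalis ATCC 29212 serve as controls. MIC50 and MIC90 are given where ≥10 strains were tested, otherwise the range.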
# Mycobacterium wolinskyi = assay: Antibacterial activity against nonpigmented rapidly growing Mycobacterium wolinskyi after 3 days by broth microdilution method; settings: Mycolicibacterium wolinskyi, 72 h; summary of the method: as §1
# Mycobacteroides chelonae = assay: Antibacterial activity against nonpigmented rapidly growing Mycobacterium chelonae after 3 days by broth microdilution method; settings: 72 h; summary of the method: as §1
# Mycobacterium porcinum = assay: Antibacterial activity against nonpigmented rapidly growing Mycobacterium porcinum after 3 days by broth microdilution method; settings: Mycolicibacterium porcinum, 72 h; summary of the method: as §1
# [2] = tested on: Mycolicibacterium smegmatis; assay: Antibacterial activity against nonpigmented rapidly growing Mycobacterium smegmatis after 3 days by broth microdilution method; settings: 72 h; summary of the method: as §1
# Mycobacterium septicum = assay: Antibacterial activity against nonpigmented rapidly growing Mycobacterium septicum after 3 days by broth microdilution method; settings: Mycolicibacterium septicum, 72 h; summary of the method: as §1
# [3] = tested on: Mycolicibacterium peregrinum; assay: Antibacterial activity against nonpigmented rapidly growing Mycobacterium peregrinum after 3 days by broth microdilution method; settings: 72 h; summary of the method: as §1
# [4] = tested on: Mycobacterium mucogenicum; assay: Antibacterial activity against nonpigmented rapidly growing Mycobacterium mucogenicum after 3 days by broth microdilution method; settings: Mycolicibacterium mucogenicum, 72 h; summary of the method: as §1
# [5] = tested on: Mycolicibacterium fortuitum; assay: Antibacterial activity against nonpigmented rapidly growing Mycobacterium fortuitum after 3 days by broth microdilution method; settings: 72 h; summary of the method: as §1
# [6] = tested on: Mycolicibacterium mageritense; assay: Antibacterial activity against nonpigmented rapidly growing Mycobacterium mageritense after 3 days by broth microdilution method; settings: 72 h; summary of the method: as §1
# Mycobacterium alvei = assay: Antibacterial activity against nonpigmented rapidly growing Mycobacterium alvei after 3 days by broth microdilution method; settings: Mycolicibacterium alvei, 72 h; summary of the method: as §1
Compound,MIC50 [1],MIC90 [1],MIC (Mycobacterium wolinskyi),MIC50 (Mycobacteroides chelonae),MIC90 (Mycobacteroides chelonae),MIC (Mycobacterium porcinum),MIC [2],MIC (Mycobacterium septicum),MIC50 [3],MIC90 [3],MIC [4],MIC50 [5],MIC90 [5],MIC [6],MIC (Mycobacterium alvei)
CC[C@H]1OC(=O)[C@H](C)[C@@H](O[C@H]2C[C@@](C)(OC)[C@@H](O)[C@H](C)O2)[C@H](C)[C@@H](O[C@@H]2O[C@H](C)C[C@H](N(C)C)[C@H]2O)[C@](C)(O)C[C@@H](C)CN(C)[C@H](C)[C@@H](O)[C@]1(C)O [AZITHROMYCIN],0.5 mg/L,2 mg/L,128 mg/L,0.5 mg/L,16 mg/L,32 mg/L,0.06 mg/L,0.5 mg/L,0.5 mg/L,64 mg/L,≤ 0.03 mg/L,8 mg/L,> 64 mg/L,2 mg/L,≤ 0.03 mg/L
CC[C@H]1OC(=O)[C@H](C)[C@@H](O[C@H]2C[C@@](C)(OC)[C@@H](O)[C@H](C)O2)[C@H](C)[C@@H](O[C@@H]2O[C@H](C)C[C@H](N(C)C)[C@H]2O)[C@](C)(OC)C[C@@H](C)C(=O)[C@H](C)[C@@H](O)[C@]1(C)O [CLARITHROMYCIN],≤ 0.03 mg/L,1 mg/L,32 mg/L,0.06 mg/L,4 mg/L,0.5 mg/L,≤ 0.03 mg/L,≤ 0.03 mg/L,0.06 mg/L,2 mg/L,≤ 0.03 mg/L,2 mg/L,16 mg/L,2 mg/L,≤ 0.03 mg/L
CC[C@H]1OC(=O)[C@H](C)[C@@H](O[C@H]2C[C@@](C)(OC)[C@@H](O)[C@H](C)O2)[C@H](C)[C@@H](O[C@@H]2O[C@H](C)C[C@H](N(C)C)[C@H]2O)[C@](C)(O)C[C@@H](C)C(=O)[C@H](C)[C@@H](O)[C@]1(C)O [ERYTHROMYCIN],1 mg/L,16 mg/L,128 mg/L,0.5 mg/L,32 mg/L,8 mg/L,0.12 mg/L,2 mg/L,1 mg/L,16 mg/L,≤ 0.03 mg/L,64 mg/L,> 64 mg/L,32 mg/L,≤ 0.03 mg/L
C[C@H]1COc2c(N3CCN(C)CC3)c(F)cc3c(=O)c(C(=O)O)cn1c23.C[C@H]1COc2c(N3CCN(C)CC3)c(F)cc3c(=O)c(C(=O)O)cn1c23.O [LEVOFLOXACIN],16 mg/L,32 mg/L,0.06 mg/L,0.5 mg/L,8 mg/L,0.06 mg/L,≤ 0.03 mg/L,0.12 mg/L,0.06 mg/L,0.25 mg/L,0.06 mg/L,0.06 mg/L,0.25 mg/L,≤ 0.03 mg/L,≤ 0.03 mg/L

# Continued by falling MIC (Mycobacterium wolinskyi), values first:
MIC50 [1],MIC90 [1],MIC (Mycobacterium wolinskyi),MIC50 (Mycobacteroides chelonae),MIC90 (Mycobacteroides chelonae),MIC (Mycobacterium porcinum),MIC [2],MIC (Mycobacterium septicum),MIC50 [3],MIC90 [3],MIC [4],MIC50 [5],MIC90 [5],MIC [6],MIC (Mycobacterium alvei),Compound
8 mg/L,16 mg/L,8 mg/L,4 mg/L,16 mg/L,1 mg/L,≤ 0.03 mg/L,0.5 mg/L,4 mg/L,8 mg/L,1 mg/L,16 mg/L,32 mg/L,8 mg/L,4 mg/L,NC[C@H]1O[C@H](O[C@H]2[C@H](O)[C@@H](O[C@H]3O[C@H](CO)[C@@H](O)[C@H](N)[C@H]3O)[C@H](N)C[C@@H]2N)[C@H](N)C[C@@H]1O [TOBRAMYCIN]
2 mg/L,8 mg/L,1 mg/L,1 mg/L,16 mg/L,0.25 mg/L,≤ 0.03 mg/L,1 mg/L,0.5 mg/L,1 mg/L,0.25 mg/L,1 mg/L,2 mg/L,0.5 mg/L,≤ 0.5 mg/L,NCC[C@H](O)C(=O)N[C@@H]1C[C@H](N)[C@@H](O[C@H]2O[C@H](CN)[C@@H](O)[C@H](O)[C@H]2O)[C@H](O)[C@H]1O[C@H]1O[C@H](CO)[C@@H](O)[C@H](N)[C@H]1O [AMIKACIN]
,,1 mg/L,,,2 mg/L,1 mg/L,32 mg/L,,,0.5 mg/L,,,1 mg/L,2 mg/L,CO[C@@]1(NC(=O)Cc2cccs2)C(=O)N2C(C(=O)O)=C(COC(N)=O)CS[C@@H]21 [CEFOXITIN]
2 mg/L,8 mg/L,0.25 mg/L,0.12 mg/L,2 mg/L,≤ 0.03 mg/L,0.12 mg/L,0.12 mg/L,≤ 0.03 mg/L,0.06 mg/L,≤ 0.03 mg/L,≤ 0.03 mg/L,0.12 mg/L,≤ 0.03 mg/L,≤ 0.03 mg/L,O=C(O)c1cn(C2CC2)c2cc(N3CCNCC3)c(F)cc2c1=O [CIPROFLOXACIN]
> 64 mg/L,> 64 mg/L,0.25 mg/L,8 mg/L,64 mg/L,8 mg/L,≤ 0.03 mg/L,32 mg/L,8 mg/L,32 mg/L,≤ 0.03 mg/L,4 mg/L,64 mg/L,≤ 0.03 mg/L,≤ 0.03 mg/L,C[C@H]1c2cccc(O)c2C(=O)C2=C(O)[C@]3(O)C(=O)C(C(N)=O)=C(O)[C@@H](N(C)C)[C@@H]3[C@@H](O)[C@@H]21.O [DOXYCYCLINE]
0.06 mg/L,0.5 mg/L,0.12 mg/L,0.12 mg/L,0.5 mg/L,0.06 mg/L,≤ 0.03 mg/L,≤ 0.03 mg/L,0.06 mg/L,0.06 mg/L,≤ 0.03 mg/L,≤ 0.03 mg/L,0.25 mg/L,≤ 0.03 mg/L,≤ 0.03 mg/L,CN(C)c1cc(NC(=O)CNC(C)(C)C)c(O)c2c1C[C@H]1C[C@H]3[C@H](N(C)C)C(O)=C(C(N)=O)C(=O)[C@@]3(O)C(O)=C1C2=O [TIGECYCLINE]
